Values after ≈ are worked out from the molar mass of the structure shown. Active and inactive are the calls of the source. The rule behind the calls is not given here.
Legend:
Escherichia coli [1] = experiment: Antimicrobial activity against Escherichia coli ATCC 25922 incubated for 24 hrs by agar well diffusion assay; type: functional
Outline: (§1)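 Nutrient agar spread with 100 µL inoculum: bacteria at 1×10^8 CFU/mL, fungi at 1×10^6 CFU/mL. 10 mm wells loaded with 100 µL of compound in DMSO (final 1 mg/mL). Bacteria incubated 24 h at 37 °C, fungi 48 h at 28 °C. Inhibition zones measured in mm. Ciprofloxacin and fluconazole standards at 1 mg/mL, DMSO negative control.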

Candida albicans [2] = experiment: Antimicrobial activity against Candida albicans ATCC 90028 incubated for 24 hrs by microdilution assay; type: functional
Outline: (§2)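 Two-fold serial dilutions of test solutions made in Mueller Hinton broth and inoculated. Incubated at 37°C for 24 h. MIC taken as the lowest concentration with no growth. Ciprofloxacin is the antibacterial reference, fluconazole the antifungal one, and DMSO the blank.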

HepG2 [3] = experiment: Induction of apoptosis in human HepG2 cells assessed as viable cells level at IC50 incubated for 72 hrs by annexin V/propidium iodide staining based flow cytometry (reference value: 98.97%); type: functional
MCF7 [4] = experiment: Induction of apoptosis in human MCF7 cells assessed as induction of cell shape loss by phase contrast inverted fluorescence microscopy; type: functional, cell-based
Pseudomonas aeruginosa = experiment: Antimicrobial activity against Pseudomonas aeruginosa ATCC 27853 incubated for 24 hrs by agar well diffusion assay; type: functional; outline: as §1
NFS-60 [5] = experiment: Induction of apoptosis in mouse NFS60 cells assessed as early apoptotic cells at IC50 incubated for 72 hrs by annexin V/propidium iodide staining based flow cytometry (reference value: 0.02 +/- 0.01%); type: functional
HepG2 [6] = experiment: Induction of apoptosis in human HepG2 cells assessed as late apoptotic cells at IC50 incubated for 72 hrs by annexin V/propidium iodide staining based flow cytometry (reference value: 0.1 +/- 0.001%); type: functional
MCF7 [7] = experiment: Induction of apoptosis in human MCF7 cells assessed as late apoptotic cells level at IC50 incubated for 72 hrs by annexin V/propidium iodide staining based flow cytometry (reference value: 0.01%); type: functional
HepG2 [8] = experiment: Induction of apoptosis in human HepG2 cells assessed as induction of cell shrinkage by phase contrast inverted fluorescence microscopy; type: functional, cell-based
MCF7 [9] = experiment: Induction of apoptosis in human MCF7 cells assessed as necrotic cells level at IC50 incubated for 72 hrs by annexin V/propidium iodide staining based flow cytometry (reference value: 0.48%); type: functional
Escherichia coli [10] = experiment: Antimicrobial activity against Escherichia coli ATCC 25922 incubated for 24 hrs by microdilution assay; type: functional; conditions: ATCC 25922, 24 h; outline: as §2
Staphylococcus aureus [11] = experiment: Antimicrobial activity against Staphylococcus aureus ATCC 25923 incubated for 24 hrs by agar well diffusion assay; type: functional; outline: as §1
NFS-60 [12] = experiment: Induction of apoptosis in mouse NFS60 cells assessed as viable cells level at IC50 incubated for 72 hrs by annexin V/propidium iodide staining based flow cytometry (reference value: 99.52%); type: functional
Staphylococcus aureus [13] = experiment: Antimicrobial activity against Staphylococcus aureus ATCC 25923 incubated for 24 hrs by microdilution assay; type: functional; outline: as §2
Enterococcus faecalis = experiment: Antimicrobial activity against Enterococcus faecalis ATCC 29212 incubated for 24 hrs by agar well diffusion assay; type: functional; outline: as §1
Candida albicans [14] = experiment: Antimicrobial activity against Candida albicans ATCC 90028 incubated for 48 hrs by agar well diffusion assay; type: functional; outline: as §1
NFS-60 [15] = experiment: Induction of apoptosis in mouse NFS60 cells assessed as total apoptotic cells at IC50 incubated for 72 hrs by annexin V/propidium iodide staining based flow cytometry (reference value: 0.495 +/- 0.01%); type: functional
MCF7 [16] = experiment: Induction of apoptosis in human MCF7 cells assessed as early apoptotic cells level at IC50 incubated for 72 hrs by annexin V/propidium iodide staining based flow cytometry (reference value: 0.01%); type: functional

SMILES | diameter of the inhibition zone (DIZ) (Escherichia coli [1]) [mm] | MIC (Candida albicans [2]) | Activity (HepG2 [3]) [%] | Activity (MCF7 [4]) | diameter of the inhibition zone (DIZ) (Pseudomonas aeruginosa) [mm] | Activity (NFS-60 [5]) [%] | Activity (HepG2 [6]) [%] | Activity (MCF7 [7]) [%] | Activity (HepG2 [8]) | Activity (MCF7 [9]) [%] | MIC (Escherichia coli [10]) [µM] | diameter of the inhibition zone (DIZ) (Staphylococcus aureus [11]) | Activity (NFS-60 [12]) [%] | MIC (Staphylococcus aureus [13]) | diameter of the inhibition zone (DIZ) (Enterococcus faecalis) | diameter of the inhibition zone (DIZ) (Candida albicans [14]) | Activity (NFS-60 [15]) [%] | Activity (MCF7 [16]) [%]
O=C(Cc1ccccc1)OC1(C(=O)Nc2ccc([N+](=O)[O-])cc2)CCCCC1 | 16 | inactive | 63.53 | Active | 15 | 13.64 | 27.77 | 20.57 | Active | 13.14 | 2680 (≈ 1020 µg/mL) | inactive | 61.34 | inactive | inactive | inactive | 34.129 | 7.06
O=C(OC1(C(=O)Nc2ccc([N+](=O)[O-])cc2)CCCCC1)C(O)c1ccccc1 (stereo unspecified) | 16 | inactive | 47.87 | Active | 14 | 21.04 | 42.85 | 28.9 | Active | 23.42 | 2570 (≈ 1020 µg/mL) | inactive | 53.25 | inactive | inactive | inactive | 44.185 | 3.76
O=C(OC1(C(=O)Nc2ccc([N+](=O)[O-])cc2)CCCCC1)c1ccc([N+](=O)[O-])cc1 |  |  | 57.37 | Active |  | 22.83 | 23.385 | 18.31 | Active | 25.02 |  |  | 55.46 |  |  |  | 41.795 | 1.96

Reference: ChEMBL document CHEMBL4390662, “Design, synthesis and biological evaluation of novel α-acyloxy carboxamides via Passerini reaction as caspase 3/7 activators” (Eur J Med Chem, 2019)
